Reference: ChEMBL document CHEMBL1126589, “Substituted 3-(phenylmethyl)-1H-indole-5-carboxamides and 1-(phenylmethyl)indole-6-carboxamides as potent, selective, orally active antagonists of the peptidoleukotrienes” (J Med Chem, 1993)

Assays:
[1] = biological target: T1, Cysteinyl leukotriene receptor 1 (Cavia porcellus, UniProt Q2NNR5); assay: Binding affinity against leukotriene receptor (LTD4) from guinea pig lung parenchymal membranes using [3H]LTD4 as radio ligand; format: tissue-based, Lung parenchyma
T1 sequence (Q2NNR5 whole entry): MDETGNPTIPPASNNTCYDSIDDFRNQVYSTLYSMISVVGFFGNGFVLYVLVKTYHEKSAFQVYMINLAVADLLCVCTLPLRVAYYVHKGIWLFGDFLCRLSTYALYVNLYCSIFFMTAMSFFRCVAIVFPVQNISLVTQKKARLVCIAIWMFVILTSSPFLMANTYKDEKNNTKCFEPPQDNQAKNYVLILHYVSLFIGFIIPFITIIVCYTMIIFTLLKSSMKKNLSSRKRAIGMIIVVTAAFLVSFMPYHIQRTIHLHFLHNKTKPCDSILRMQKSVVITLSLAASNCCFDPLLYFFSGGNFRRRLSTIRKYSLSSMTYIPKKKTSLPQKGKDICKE
Procedure, shortened: (§1)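 Displacement of [3H]LTD4 from guinea pig lung parenchymal membranes; Ki is the mean of two experiments run in duplicate with separate batches, reported as pKi (-log Ki).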

[2] = biological target: T1, Cysteinyl leukotriene receptor 1; assay: Binding affinity to the leukotriene receptor (LTD4) from guinea pig lung parenchymal membranes assayed using [3H]LTD4 as radioligand; format: tissue-based, Lung parenchyma; procedure, shortened: as §1
Cavia porcellus [3] = assay: Effective dose against LTD4-induced bronchoconstriction in guinea pig after peroral administration; format: functional; details: po
Procedure, shortened: (§2)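 Conscious guinea pigs challenged with LTD4 ("dyspnea" model) after oral or intravenous dosing; percent protection from LTD4-induced dyspnea plotted against dose to derive ED50; po/iv ratio taken from the oral and intravenous ED50 values.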

[4] = ED50 ratio of LTD4 peroral administration / LTD4 intravenous administration; format: functional; procedure, shortened: as §2
Cavia porcellus [5] = assay: Effective dose against LTD4-induced bronchoconstriction in guinea pig after intravenous administration; format: functional; procedure, shortened: as §2
[6] = biological target: T2, Cysteinyl leukotriene receptor 1 (Cavia porcellus) (UniProt Q2NNR5); assay: Binding affinity against leukotriene receptor (LTE4) from guinea pig tracheal spirals; format: tissue-based
T2 sequence (whole entry): T1 sequence (Q2NNR5 whole entry)
Procedure, shortened: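 Functional antagonism in isolated guinea pig tracheal spirals contracted with LTE4 as agonist; KB derived from concentration-response curves, n = number of curves.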

[7] = Maximum concentration in whole blood recorded in the period 0-24 hr postdose of 2.5 mg/kg in rat (normalized to a 1 mg/kg dose); format: ADME, organism-based; parameters: dose 2.5 mg/kg; details: in vivo
Procedure, shortened: (§3)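 Sprague-Dawley rats, fasted overnight, cannulated in carotid artery and/or jugular vein at least 20 h before dosing. Oral doses 1 or 2.5 mg/kg, iv 2.5 mg/kg via jugular cannula, in polyethylene glycol/phosphate buffered saline. Unchanged compound in whole blood measured by HPLC over 0–24 h; AUC by trapezoidal rule; values also normalized to 1.0 mg/kg.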

[8] = Integrated area under the blood concentration vs time curve for the period 0-24 hr postdose of 5.0 mg/kg (normalized to a 1 mg/kg dose) GP; format: ADME, organism-based; parameters: dose 5 mg/kg, time < 24 hr; details: guinea pig, in vivo
Procedure, shortened: (§4)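 Guinea pigs, fasted overnight and cannulated at least 20 h beforehand, given 5 mg/kg orally and intravenously (jugular cannula) in polyethylene glycol/phosphate buffered saline.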

[9] = Bioavailability was determined in GP; format: ADME, organism-based, Cavia porcellus; details: guinea pig, in vivo; procedure, shortened: as §4
[10] = Maximum concentration in whole blood recorded in the period 0-24 hr postdose of 5.0 mg/kg GP (normalized to a 1 mg/kg dose); format: ADME, organism-based; parameters: dose 5 mg/kg; details: guinea pig, in vivo; procedure, shortened: as §4
Rattus norvegicus [11] = assay: Integrated area under the blood concentration vs time curve for the period 0-24 hr postdose of 2.5 mg/kg (normalized to a 1 mg/kg dose) in rat; format: ADME, organism-based; parameters: dose 2.5 mg/kg, time < 24 hr; details: in vivo; procedure, shortened: as §3
[12] = Bioavailability in rat; format: ADME, organism-based; details: in vivo; procedure, shortened: as §3
Rattus norvegicus [13] = assay: Maximum concentration in whole blood recorded in the period 0-24 hr postdose of 1 mg/kg in rat (normalized to a 1 mg/kg dose); format: ADME, organism-based; parameters: dose 1 mg/kg; details: in vivo; procedure, shortened: as §3
Rattus norvegicus [14] = assay: Integrated area under the blood concentration vs time curve for the period 0-24 hr postdose of 1 mg/kg (normalized to a 1 mg/kg dose) in rat; format: ADME, organism-based; parameters: dose 1 mg/kg, time < 24 hr; details: in vivo; procedure, shortened: as §3
[15] = Maximum concentration in whole blood recorded in the period 0-24 hr postdose of 1 mg/kg in rat; format: ADME, organism-based; parameters: dose 1 mg/kg
Rattus norvegicus [16] = assay: Integrated area under the blood concentration vs time curve for the period 0-24 hr postdose of 1 mg/kg in rat; format: ADME, organism-based; parameters: time < 24 hr, dose 1 mg/kg; details: in vivo

SMILES	Ki [1] [nM]	Ki [2] [nM]	ED50 (Cavia porcellus [3]) [µmol/kg]	ED50 (Cavia porcellus [5]) [µmol/kg]	pKB [6]	also measured
C/C=C\c1cn(Cc2ccc(C(=O)NS(=O)(=O)c3ccccc3C)cc2OC)c2cc(C(=O)NCC(CC)CC)ccc12	50.1	–	–	–	–	–
COc1cc(C(=O)NS(=O)(=O)c2ccccc2C)ccc1Cn1cc(C)c2ccc(C(=O)NCC3CCCC3)cc21	–	10	~30	1.62	8.9	Ratio [4]: ~20
CCC(CC)CNC(=O)c1ccc2c(CC3CCCC3)cn(Cc3ccc(C(=O)NS(=O)(=O)c4ccccc4C)cc3OC)c2c1	1	–	–	–	–	–
CCC(CC)CNC(=O)c1ccc2c(c1)c(Cc1ccc(C(=O)NS(=O)(=O)c3ccccc3C)cc1OC)cn2C(C)C	–	0.501	4.7	0.02	8.8	Ratio [4]: 300
CCCC1CCN(C(=O)c2ccc3c(c2)c(Cc2ccc(C(=O)NS(=O)(=O)c4ccccc4C)cc2OC)cn3C)CC1	–	100	–	–	–	–
CCC(CC)CNC(=O)c1ccc2c(c1)c(Cc1ccc(C(=O)NS(=O)(=O)c3ccccc3C)cc1OC)cn2CC	–	1	5.3	0.07	9.5	Cmax [7]: 540 ng/mL; AUC [8]: 207 ng·h/mL; bioavailability [9]: 5.1%; Cmax [10]: 92 ng/mL; AUC (Rattus norvegicus [11]): 4070 ng/h/mL; bioavailability [12]: 28.1%; Ratio [4]: 81
COc1cc(C(=O)NS(=O)(=O)c2ccccc2C)ccc1Cc1cn(C)c2ccc(C(=O)NCC(C)C)cc12	6.31	–	> 30	–	8.6	–
CCCn1cc(Cc2ccc(C(=O)NS(=O)(=O)c3ccccc3C)cc2OC)c2cc(C(=O)NCC3CCCC3)ccc21	–	0.316	4.8	0.03	8.7	Cmax (Rattus norvegicus [13]): 106 ng/mL; AUC (Rattus norvegicus [14]): 1610 ng·h/mL; Ratio [4]: 179
CCCn1cc(Cc2ccc(C(=O)NS(=O)(=O)c3ccccc3)cc2OC)c2cc(C(=O)NCC(C)C)ccc21	7.94	–	–	–	7.6	–
CCCC(C)CNC(=O)c1ccc2c(c1)c(Cc1ccc(C(=O)NS(=O)(=O)c3ccccc3C)cc1OC)cn2C (stereo not drawn)	–	6.31	–	–	8.5	–
CCC(CC)CNC(=O)c1ccc2c(CC3CCCCC3)cn(Cc3ccc(C(=O)NS(=O)(=O)c4ccccc4C)cc3OC)c2c1	2.51	–	–	–	–	–
CCC(CC)CNC(=O)c1ccc2c(c1)c(Cc1ccc(C(=O)NS(=O)(=O)c3ccccc3Br)cc1OC)cn2C	3.98	–	21.4	0.84	9.1	Ratio [4]: 25
CCC(CC)CNC(=O)c1ccc2c(c1)c(Cc1ccc(C(=O)NS(=O)(=O)c3ccccc3C)cc1OC)cn2C	2	–	14.7	1.09	8	Cmax [15]: 410 ng/mL; AUC (Rattus norvegicus [16]): 5740 ng·h/mL; Ratio [4]: 14
COc1cc(C(=O)NS(=O)(=O)c2ccccc2C)ccc1Cc1cn(C)c2ccc(C(=O)NCCc3ccccc3)cc12	–	79.4	–	–	–	–
CCC(CC)CNC(=O)c1ccc2c(c1)c(Cc1ccc(C(=O)NS(=O)(=O)c3ccccc3C)cc1OC)cn2Cc1ccccc1	–	1.26	–	–	8.3	–
CCC(CC)CNC(=O)c1ccc2c(CCc3ccccc3)cn(Cc3ccc(C(=O)NS(=O)(=O)c4ccccc4C)cc3OC)c2c1	25.1	–	–	–	–	–
CCCc1cn(Cc2ccc(C(=O)NS(=O)(=O)c3ccccc3C)cc2OC)c2cc(C(=O)NCC(CC)CC)ccc12	1.26	–	–	–	8.8	–
CCCn1cc(Cc2ccc(C(=O)NS(=O)(=O)c3ccccc3)cc2OC)c2cc(C(=O)NCC(CC)CC)ccc21	3.98	–	–	–	7.7	–
CCC(CC)CNC(=O)c1ccc2c(CC(C)C)cn(Cc3ccc(C(=O)NS(=O)(=O)c4ccccc4C)cc3OC)c2c1	6.31	–	–	–	8.2	–
CCCCCCC(C)CNC(=O)c1ccc2c(c1)c(Cc1ccc(C(=O)NS(=O)(=O)c3ccccc3C)cc1OC)cn2C (stereo not drawn)	–	7.94	–	–	7.5	–
COc1cc(C(=O)NS(=O)(=O)c2ccccc2C)ccc1Cc1cn(C)c2ccc(C(=O)NC3CCCCC3)cc12	–	100	–	–	–	–

SMILES	Ki [1] [nM]	Ki [2] [nM]	ED50 (Cavia porcellus [3]) [µmol/kg]	ED50 (Cavia porcellus [5]) [µmol/kg]	pKB [6]	also measured
CCC(CC)CNC(=O)c1ccc2c(C)cn(Cc3ccc(C(=O)NS(=O)(=O)c4ccccc4C)cc3OC)c2c1	–	2.51	–	–	8.4	–
CCCn1cc(Cc2ccc(C(=O)NS(=O)(=O)c3ccccc3C)cc2OC)c2cc(C(=O)NCC(CC)CC)ccc21	–	0.794	5.6	0.04	8.9	Ratio [4]: 137
CCCCC(CC)CNC(=O)c1ccc2c(c1)c(Cc1ccc(C(=O)NS(=O)(=O)c3ccccc3C)cc1OC)cn2C (stereo not drawn)	–	6.31	8.06	0.28	8.1	Ratio [4]: 29
COc1cc(C(=O)NS(=O)(=O)c2ccccc2C)ccc1Cn1cc(C)c2ccc(NC(=O)CC3CCCC3)cc21	–	–	0.3	–	9.3	–
CCc1cn(Cc2ccc(C(=O)NS(=O)(=O)c3ccccc3C)cc2OC)c2cc(C(=O)NCC(CC)CC)ccc12	–	3.16	–	–	8.2	–
COc1cc(C(=O)NS(=O)(=O)c2ccccc2C)ccc1Cc1cn(C)c2ccc(C(=O)NCC(C)(C)C)cc12	–	15.8	–	–	7.5	–
C=CCn1cc(Cc2ccc(C(=O)NS(=O)(=O)c3ccccc3C)cc2OC)c2cc(C(=O)NCC3CCCC3)ccc21	–	0.398	9.9	0.03	8.3	–
COc1cc(C(=O)NS(=O)(=O)c2ccccc2C)ccc1Cc1cn(C)c2ccc(C(=O)NCCC(C)C)cc12	–	15.8	–	–	–	–
COc1cc(C(=O)NS(=O)(=O)c2ccccc2C)ccc1Cc1cn(C)c2ccc(NC(=O)CC3CCCC3)cc12	–	–	0.41	0.02	9.7	Ratio [4]: 22
CCC(CC)CNC(=O)c1ccc2c(c1)c(Cc1ccc(C(=O)NS(=O)(=O)c3ccccc3Cl)cc1OC)cn2C	6.31	–	–	–	–	–
CCCn1cc(Cc2ccc(C(=O)O)cc2OC)c2cc(C(=O)NCC(C)C)ccc21	2510	–	–	–	–	–
CCCCC(CC)NC(=O)c1ccc2c(c1)c(Cc1ccc(C(=O)NS(=O)(=O)c3ccccc3C)cc1OC)cn2C (stereo not drawn)	–	126	–	–	–	–
CCCn1cc(Cc2ccc(C(=O)NS(=O)(=O)c3ccccc3C)cc2OC)c2cc(C(=O)NCC(C)C)ccc21	–	2	31	0.07	9.1	Ratio [4]: 456
CCCCN(CCCC)C(=O)c1ccc2c(c1)c(Cc1ccc(C(=O)NS(=O)(=O)c3ccccc3C)cc1OC)cn2C	–	79.4	–	–	–	–
CCC(CC)CNC(=O)c1ccc2c(c1)c(Cc1ccc(C(=O)NS(=O)(=O)c3ccccc3C)cc1OC)cn2C1CCCC1	–	2.51	–	–	–	–
CCCCCC(C)CNC(=O)c1ccc2c(c1)c(Cc1ccc(C(=O)NS(=O)(=O)c3ccccc3C)cc1OC)cn2C (stereo not drawn)	–	10	–	–	–	–
CCC(C)CNC(=O)c1ccc2c(c1)c(Cc1ccc(C(=O)NS(=O)(=O)c3ccccc3C)cc1OC)cn2C (stereo not drawn)	–	5.01	20	1.39	8.7	Ratio [4]: 14
COc1cc(C(=O)NS(=O)(=O)c2ccccc2C)ccc1Cc1cn(C)c2ccc(C(=O)NCC3CCCC3)cc12	–	3.16	–	0.69	8.4	Ratio [4]: 28
CCC(CC)CNC(=O)c1ccc2ccn(Cc3ccc(C(=O)NS(=O)(=O)c4ccccc4C)cc3OC)c2c1	–	12.6	–	–	–	–
COc1cc(C(=O)NS(=O)(=O)c2ccccc2C)ccc1Cc1cn(C)c2ccc(C(=O)N(C)CC(C)C)cc12	–	63.1	–	–	–	–
